In ChEMBL document CHEMBL4002595, “Metadynamics for Perspective Drug Design: Computationally Driven Synthesis of New Protein-Protein Interaction Inhibitors Targeting the EphA2 Receptor” (J Med Chem, 2017):
In brackets after ≈: the same amount, converted by molar mass. Each block holds one compound with its values, some of them ahead of it. Activity calls are given as the source filed them. The calls are words filed in the database; no cut-off is given here.

Legend:
[1] = biological target: Ephrin type-A receptor 2 (Mus musculus, UniProt Q03145); assay: Displacement of biotinylated ephrin-A1-Fc from recombinant mouse EphA2 receptor preincubated for 1 hr followed by biotinylated ephrin-A1-Fc addition measured after 4 hrs by ELISA method
[2] = biological target: Ephrin type-A receptor 2 (Mus musculus) (UniProt Q03145); assay: Displacement of biotinylated ephrin-A1-Fc from recombinant mouse EphA2 receptor up to 100 uM preincubated for 1 hr followed by biotinylated ephrin-A1-Fc addition measured after 4 hrs by ELISA method
How it was run: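 EphA2-Fc (1 µg mL⁻¹ in PBS pH 7.4) was coated overnight at 4 °C, then blocked with PBS + 0.5% BSA for 1 h at 37 °C. Compounds in 1% DMSO were added for 1 h at 37 °C. Biotinylated ephrin-A1-Fc was then added at its K_D for 4 h at 37 °C. Detection used streptavidin-HRP (20 min, RT), TMB/H₂O₂, HCl stop and A450. IC₅₀ came from one-site competition nonlinear regression; mean of ≥3 independent experiments.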

[3] = tested on: Liver; assay: Drug level in mouse liver microsomes treated with (S)-3-((S)-4-((5R,8R,9S,10S,13R,14S,17R)-3-hydroxy-10,13-dimethylhexadecahydro-1H-cyclopenta[a]phenanthren-17-yl)pentanamido)-4-(1H-indol-3-yl)butanoic acid by HPLC-ESI-MS/MS analysis
[4] = tested on: Plasma; assay: Drug uptake in mouse plasma at 30 mg/kg, administered as single dose via oral gavage after 120 min by HPLC-ESI-MS/MS analysis; conditions: in vivo
[5] = Kinetic solubility in MOPS buffer at pH 7.4 measured after 4 hrs by HPLC-ESI-MS/MS analysis; assay type: physicochemical; conditions: read-out: Kinetic_solubility
How it was run: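 DMSO stock (10 mM) diluted into 50 mM MOPS pH 7.4, ionic strength 0.15 M with KCl, final 1% DMSO. Agitated 4 h at 25 ± 3 °C, centrifuged 1,000 g 10 min. Supernatant diluted 1:1 with MeOH containing internal standard, quantified by HPLC-ESI-MS/MS against per-compound MeOH calibration curves.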

[6] = tested on: Liver; assay: Drug metabolism in mouse liver microsomes assessed as (S)-3-((S)-4-((5R,8R,9S,10S,13R,14S,17R)-10,13-dimethyl-3-oxohexadecahydro-1H-cyclopenta[a]phenanthren-17-yl)pentanamido)-4-(1H-indol-3-yl)butanoic acid formation by HPLC-ESI-MS/MS analysis; assay type: ADME, microsome
[7] = Cmax in mouse at 30 mg/kg, administered as single dose via oral gavage by HPLC-ESI-MS/MS analysis; assay type: ADME, organism-based; design: dose 30 mg/kg, route oral; conditions: in vivo
How it was run: (§1)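 Male mice, fasted, groups of four; single oral gavage at 30 mg/kg in 0.5% methylcellulose (10/90 v/v). Tail-puncture blood at 5-7 time points between 15 and 1440 min, centrifuged 5000 rpm 10 min, plasma stored at -20 °C, quantified by HPLC-ESI-MS/MS. Reported as means ± SEM.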

[8] = Half-life in mouse liver microsomes at 1 uM in presence of NADPH by HPLC-ESI-MS/MS analysis; assay type: ADME, microsome
[9] = n-Octanol-buffer partition co-efficient, log D of the compound at pH 7.4 incubated overnight by shake-flask method; assay type: physicochemical
How it was run: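 Shake-flask n-octanol/buffer partition at 25 ± 3 °C against 50 mM MOPS pH 7.4, ionic strength 0.15 M with KCl. Pre-saturated phases equilibrated overnight. Each phase diluted in MeOH with internal standard and analysed by HPLC-ESI-MS/MS. Mean of three independent partitions using different octanol/buffer volume ratios.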

[10] = Stability in mouse plasma assessed as compound remaining at 1 uM after 24 hrs by HPLC-ESI-MS/MS analysis; assay type: ADME, cell-free; conditions: read-out: Stability
How it was run: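 Mouse plasma diluted to 80% (v/v) with 100 mM PBS pH 7.4. Compound added at 1 μM final with 1% v/v DMSO, held at 37 °C. Aliquots taken at intervals, quenched with two volumes MeCN, centrifuged 9,000 g 10 min at 4 °C. Percent remaining measured by HPLC-ESI-MS/MS.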

[11] = Tmax in mouse at 30 mg/kg, administered as single dose via oral gavage by HPLC-ESI-MS/MS analysis; assay type: ADME, organism-based; conditions: in vivo; how it was run: as §1
[12] = tested on: Plasma; assay: Drug uptake in mouse plasma at 30 mg/kg, administered as single dose via oral gavage after 24 hrs by HPLC-ESI-MS/MS analysis; assay type: ADME, organism-based; conditions: in vivo
How it was run: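 Male mice (fasted, four per group) received a single esophageal gavage of 30 mg/kg in 0.5% methylcellulose. Tail-puncture blood was taken at 5–7 time points between 15 and 1440 min. Plasma was separated by centrifugation (5000 rpm, 10 min), stored at –20 °C and quantified by HPLC-ESI-MS/MS. Data are means ± SEM.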

Ephrin type-A receptor 2, sequence (Q03145 whole entry): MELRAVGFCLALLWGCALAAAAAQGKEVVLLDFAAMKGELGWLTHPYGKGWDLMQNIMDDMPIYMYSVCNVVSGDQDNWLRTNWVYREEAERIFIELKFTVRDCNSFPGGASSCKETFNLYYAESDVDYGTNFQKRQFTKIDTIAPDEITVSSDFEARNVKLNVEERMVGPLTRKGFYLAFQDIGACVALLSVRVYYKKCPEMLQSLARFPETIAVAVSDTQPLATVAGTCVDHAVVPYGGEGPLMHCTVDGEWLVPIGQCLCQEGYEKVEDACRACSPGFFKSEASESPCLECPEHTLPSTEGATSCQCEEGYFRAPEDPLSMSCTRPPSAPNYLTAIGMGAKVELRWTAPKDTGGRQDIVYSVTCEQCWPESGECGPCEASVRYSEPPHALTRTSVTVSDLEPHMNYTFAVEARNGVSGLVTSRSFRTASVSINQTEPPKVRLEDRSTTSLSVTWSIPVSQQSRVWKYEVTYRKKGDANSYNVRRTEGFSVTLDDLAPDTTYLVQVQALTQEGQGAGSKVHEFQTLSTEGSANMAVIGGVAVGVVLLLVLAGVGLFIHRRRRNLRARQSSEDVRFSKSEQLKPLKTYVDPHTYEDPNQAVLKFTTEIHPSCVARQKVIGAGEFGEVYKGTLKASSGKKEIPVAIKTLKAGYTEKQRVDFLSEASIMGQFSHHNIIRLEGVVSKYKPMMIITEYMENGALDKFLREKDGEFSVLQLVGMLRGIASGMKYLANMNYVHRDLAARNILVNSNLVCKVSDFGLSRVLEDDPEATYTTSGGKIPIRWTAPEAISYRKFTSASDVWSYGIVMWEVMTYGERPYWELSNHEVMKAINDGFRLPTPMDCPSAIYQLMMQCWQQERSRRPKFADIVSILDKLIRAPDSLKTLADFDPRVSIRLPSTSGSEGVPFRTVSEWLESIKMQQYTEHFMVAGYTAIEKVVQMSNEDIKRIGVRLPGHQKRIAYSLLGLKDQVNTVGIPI
Ephrin type-A receptor 2 (Mus musculus), sequence (Q03145 whole entry): as above

Structure (SMILES): C[C@H](CCC(=O)O)[C@H]1CC[C@H]2[C@@H]3CC[C@@H]4C[C@H](O)CC[C@]4(C)[C@H]3CC[C@]12C [LITHOCHOLIC ACID]
- IC50 [1]: 79 µM

- inhibition [2]: inactive
Structure (SMILES): CC(C)C[C@@H](CC(=O)O)NC(=O)CC[C@@H](C)[C@H]1CC[C@H]2[C@@H]3CC[C@@H]4C[C@H](O)CC[C@]4(C)[C@H]3CC[C@]12C

- IC50 [1]: 3.9 µM
Structure (SMILES): C[C@H](CCC(=O)N[C@H](CC(=O)O)Cc1cccc2ccccc12)[C@H]1CC[C@H]2[C@@H]3CC[C@@H]4C[C@H](O)CC[C@]4(C)[C@H]3CC[C@]12C

- IC50 [1]: 18 µM
Structure (SMILES): C[C@H](CCC(=O)N[C@H](CC(=O)O)Cc1ccccc1)[C@H]1CC[C@H]2[C@@H]3CC[C@@H]4C[C@H](O)CC[C@]4(C)[C@H]3CC[C@]12C

- Drug metabolism [3]: Metabolite_Detected
Structure (SMILES): C[C@H](CCC(=O)N[C@H](CC(=O)O)Cc1c[nH]c2ccccc12)[C@H]1CC[C@H]2[C@@H]3CC[C@@H]4CC(=O)CC[C@]4(C)[C@H]3CC[C@]12C

Structure (SMILES): C[C@H](CCC(=O)N[C@H](CC(=O)O)Cc1c[nH]c2ccccc12)[C@H]1CC[C@H]2[C@@H]3CC[C@@H]4C[C@H](O)CC[C@]4(C)[C@H]3CC[C@]12C
- Drug uptake [4]: Active
- solubility kinetic at 4 h [5]: 31.8 µM (≈ 18.3 µg/mL)
- Drug metabolism [6]: Metabolite_Detected
- Cmax [7]: 10 nM
- half-life at 1 µM [8]: 0.28 h

- IC50 [1]: 14 µM
Structure (SMILES): C[C@H](CCC(=O)N[C@H](CC(=O)O)c1ccccc1)[C@H]1CC[C@H]2[C@@H]3CC[C@@H]4C[C@H](O)CC[C@]4(C)[C@H]3CC[C@]12C

- inhibition [2]: inactive
Structure (SMILES): COC(=O)CCNC(=O)CC[C@@H](C)[C@H]1CC[C@H]2[C@@H]3CC[C@@H]4C[C@H](O)CC[C@]4(C)[C@H]3CC[C@]12C

- IC50 [1]: 13 µM
Structure (SMILES): CO/N=C1\CC[C@@]2(C)[C@H](CC[C@@H]3[C@@H]2CC[C@]2(C)[C@@H]([C@H](C)CCC(=O)N[C@H](CC(=O)O)Cc4c[nH]c5ccccc45)CC[C@@H]32)C1

- inhibition [2]: inactive
Structure (SMILES): C[C@H](CCC(=O)NCCCCC(=O)O)[C@H]1CC[C@H]2[C@@H]3CC[C@@H]4C[C@H](O)CC[C@]4(C)[C@H]3CC[C@]12C

- inhibition [2]: inactive
Structure (SMILES): C[C@H](CCC(=O)NCCCC(=O)O)[C@H]1CC[C@H]2[C@@H]3CC[C@@H]4C[C@H](O)CC[C@]4(C)[C@H]3CC[C@]12C

Structure (SMILES): C[C@H](CCC(=O)NCCC(=O)O)[C@H]1CC[C@H]2[C@@H]3CC[C@@H]4C[C@H](O)CC[C@]4(C)[C@H]3CC[C@]12C
- IC50 [1]: 29 µM

- IC50 [1]: 83 µM
Structure (SMILES): CSCC[C@@H](CC(=O)O)NC(=O)CC[C@@H](C)[C@H]1CC[C@H]2[C@@H]3CC[C@@H]4C[C@H](O)CC[C@]4(C)[C@H]3CC[C@]12C

- IC50 [1]: 1.8 µM
Structure (SMILES): C[C@H](CCC(=O)N[C@H](CC(=O)O)Cc1csc2ccccc12)[C@H]1CC[C@H]2[C@@H]3CC[C@@H]4C[C@H](O)CC[C@]4(C)[C@H]3CC[C@]12C

Structure (SMILES): C[C@H](CCC(=O)NCCS(=O)(=O)O)[C@H]1CC[C@H]2[C@@H]3CC[C@@H]4C[C@H](O)CC[C@]4(C)[C@H]3CC[C@]12C [TAUROLITHOCHOLIC ACID]
- IC50 [1]: 72 µM

- IC50 [1]: 0.8 µM
- logD [9]: 5.01
- remaining at 24 h, 1 µM [10]: 98.2%
- solubility kinetic at 4 h [5]: 18.7 µM (≈ 11.6 µg/mL)
- Cmax [7]: 870 nM
- Tmax [11]: 1 h
- Drug uptake [12]: Active
- half-life at 1 µM [8]: 2.6 h
Structure (SMILES): C[C@H](CCC(=O)N[C@H](CC(=O)O)Cc1c[nH]c2ccccc12)[C@H]1CC[C@H]2[C@@H]3CC[C@@H]4C[C@H](OC(N)=O)CC[C@]4(C)[C@H]3CC[C@]12C

Structure (SMILES): C[C@H](CCC(=O)N[C@H](CC(=O)O)Cc1c[nH]c2ccccc12)[C@H]1CC[C@H]2[C@@H]3CC[C@@H]4C/C(=N/O)CC[C@]4(C)[C@H]3CC[C@]12C
- IC50 [1]: 3.1 µM
- logD [9]: 4.23
- remaining at 24 h, 1 µM [10]: 93.7%
- solubility kinetic at 4 h [5]: 51.9 µM (≈ 30.6 µg/mL)
- Cmax [7]: 400 nM
- Tmax [11]: 1 h
- half-life at 1 µM [8]: 1.01 h

- inhibition [2]: inactive
Structure (SMILES): C[C@H](CCC(=O)N[C@@H](CCc1ccccc1)CC(=O)O)[C@H]1CC[C@H]2[C@@H]3CC[C@@H]4C[C@H](O)CC[C@]4(C)[C@H]3CC[C@]12C

- IC50 [1]: 10 µM
Structure (SMILES): CC(C)[C@@H](CC(=O)O)NC(=O)CC[C@@H](C)[C@H]1CC[C@H]2[C@@H]3CC[C@@H]4C[C@H](O)CC[C@]4(C)[C@H]3CC[C@]12C

- IC50 [1]: 28 µM
Structure (SMILES): C[C@H](CCC(=O)N[C@H](CC(=O)O)Cc1c[nH]c2ccccc12)[C@H]1CC[C@H]2[C@@H]3CC[C@@H]4CCCC[C@]4(C)[C@H]3CC[C@]12C
